# From PubChem BioAssay
# A selection: hits, their analogues and other compounds. The true share with any hit is near 3.5%.
# MrgX1 allo act = human MrgX1 positive allosteric modulation, primary screen. MrgX1-HEK293, Fluo-4 calcium flux, FDSS; active compounds read high. B-score at 10 µM. Q96LB2. 0.63% of 310,000 active;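 active = plate-corrected calcium response at least 3 library SD above typical, normal starting fluorescence, not activating the receptor alone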;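 note: compound read alongside a low EC10 to EC30 dose of BAM8-22 agonist; peak minus trough fluorescence over baseline measured at the second addition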
# Target sequence (Q96LB2 whole entry, looked up): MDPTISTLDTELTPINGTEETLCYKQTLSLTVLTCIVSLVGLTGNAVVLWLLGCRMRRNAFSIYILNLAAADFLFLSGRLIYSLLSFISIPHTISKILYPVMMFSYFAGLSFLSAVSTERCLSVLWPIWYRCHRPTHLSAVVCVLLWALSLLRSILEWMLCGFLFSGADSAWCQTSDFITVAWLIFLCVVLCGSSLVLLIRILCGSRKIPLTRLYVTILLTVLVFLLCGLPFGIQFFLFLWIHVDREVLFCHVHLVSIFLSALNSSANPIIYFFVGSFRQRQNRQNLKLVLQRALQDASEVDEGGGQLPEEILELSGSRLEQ
# MrgX1 antag = antagonists of human MrgX1 receptor; Q96LB2; B-score at 10 µM; MRGX1-HEK293 calcium flux, Fluo-4, BAM8-22 antagonism; active compounds read low; 1.3% of 310,000 active;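 active = calcium-response B-score plate-corrected more than 3 library SD below zero, starting fluorescence within 5 deviations, no agonist response on first addition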;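 note: peak minus trough fluorescence over baseline after final BAM8-22 challenge near maximal dose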
# RGS4 act = potentiators or activators of RGS4. HEK293 M3R/inducible RGS4, carbachol calcium flux Fluo4; active compounds read low. B-score at 10 µM. 0.92% of 310,000 active;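 active = B-score of the integrated calcium signal more than 4 SD below the library mean, with starting fluorescence not abnormally high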;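 note: negative B-score means reduced calcium response which marks RGS4 activation or potentiation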
#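 Detection: kinetic calcium fluorescence imaging with Fluo4-AM dye, 2 µM / Material: HEK293 cells with stable M3R and inducible RGS4 / Schedule: recording 10 s baseline at 1 Hz, 100 s post-agonist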
# MrgX1 ag = activates human MrgX1 receptor signaling; 0.44% of 310,000 active; B-score at 10 µM; MrgX1-HEK293 cells, Fluo-4 calcium fluorescence, agonist mode; active compounds read high; AID 588627;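 active = calcium response B-score plate-corrected fluorescence ratio at least 3 library SD, with starting fluorescence B-score inside 5 SD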
#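 System – MrgX1-expressing HEK293 cells · Incubation – cells plated overnight, dye loaded 0.5 h 37 °C, 0.5 h room temperature · Technique – kinetic Fluo-4 NW fluorescence of intracellular calcium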
# RGS4 block = inhibitors of human RGS4; HEK293 M3R/RGS4 inducible, Fluo-4 calcium flux; active compounds read high; triggered by carbachol at its EC20; 0.45% of 310,000 active; B-score at 10 µM; AID 463165; P49798;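 active = B-score, a plate-corrected calcium signal, over three deviations above library mean, with baseline fluorescence within five deviations of library mean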;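 note: RGS4 expression induced by doxycycline in cells with stable M3 receptor; B-score is computed from the integrated fluorescence ratio over baseline after carbachol; higher B-score means a larger calcium signal and so more RGS4 inhibition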
# Target sequence (P49798 whole entry, looked up): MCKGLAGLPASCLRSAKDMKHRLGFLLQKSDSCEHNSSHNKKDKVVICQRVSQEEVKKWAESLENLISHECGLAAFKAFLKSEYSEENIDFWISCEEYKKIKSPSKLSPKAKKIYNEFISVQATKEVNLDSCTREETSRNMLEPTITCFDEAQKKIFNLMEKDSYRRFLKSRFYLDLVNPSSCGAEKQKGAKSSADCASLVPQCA
# MrgX1 antag conf = human MrgX1 receptor antagonism, re-confirmation screen | shares compounds with MrgX1 antag | MrgX1-HEK293, BAM8-22 calcium flux, Fluo-4; active compounds read low | remaining BAM8-22 calcium response % of control (active compounds read low), % at 10 µM | 19% of 2,300 active | AID 602420;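 active = remaining agonist calcium response no higher than 100% minus 3 SD of agonist-only control wells, with starting fluorescence near control levels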;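 note: agonist BAM8-22 given at a near maximal EC90 to ECmax level; peak minus minimum fluorescence divided by baseline after agonist addition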
# HEK293 Ca flux = activity in parental HEK293 cells lacking MrgX1. shares compounds with MrgX1 antag. 2% of 4,000 active. AID 624111. fluorescence ratio F(max-min)/F0 at 10 µM. Fluo-4 calcium fluorescence, FDSS;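 active = duplicate-averaged calcium fluorescence ratio at least three times the standard deviation of buffer wells, a nonspecific response in parental cells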
# HEK293 Ca counter = counter-screen for MrgX1 allosteric activators: effect in parental HEK293 cells | AID 624114 | fluorescence ratio F(max-min)/F0 at 10 µM | 0.4% of 4,000 active | shares compounds with MrgX1 antag | parental HEK293 calcium flux, Fluo-4 fluorescence ratio; active compounds read high;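 active = calcium fluorescence ratio, averaged over duplicates, at least 3 SD of the buffer-well ratio, meaning a nonspecific response in receptor-free cells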;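 note: untransfected parental HEK293 lacking MrgX1 used as counterscreen for MrgX1 allosteric activators; fluorescence change taken during the second addition on a kinetic imager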
# HEK293 Ca cntr2 = activity in parental HEK293 cells lacking MrgX1 receptor; shares compounds with MrgX1 antag; Fluo-4 calcium fluorescence (FDSS); active compounds read high; fluorescence ratio F(max-min)/F0 at 10 µM; 8.7% of 4,000 active;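 active = calcium fluorescence ratio at least three times the spread of buffer wells, meaning a non-specific response in parental cells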
# * marks the source's active call; other numbers are inactive results; i = inactive; nt = no result shown.
SMILES,MrgX1 allo act,MrgX1 antag,RGS4 act,MrgX1 ag,RGS4 block,MrgX1 antag conf,HEK293 Ca flux,HEK293 Ca counter,HEK293 Ca cntr2
CCOC(=O)N1CCN(C(=O)c2ccccc2N(C)S(C)(=O)=O)CC1,i,-7.6*,i,i,i,i,i,i,i
Cc1ccsc1/C=N/n1c(-c2ccccn2)n[nH]c1=S,i,i,i,i,i,nt,nt,nt,nt
CCOC(=O)C1CCCN(C(=O)c2cnn3c(C(F)(F)F)cc(-c4ccccc4)nc23)C1 (stereo not drawn),i,i,i,i,i,nt,nt,nt,nt
CCc1ccccc1S(=O)(=O)c1c(C)cc(C)nc1Cl,i,-5*,i,i,i,i,i,i,i
NS(=O)(=O)c1ccc(CNC(=O)c2ccncc2)cc1,i,i,i,i,i,nt,nt,nt,nt
Cc1cc(NCc2ccco2)n2ncnc2n1,i,-7.1*,i,i,i,i,i,i,i
O=S(=O)(c1ccccc1)n1ccc2cccnc21,i,i,i,i,i,nt,nt,nt,nt
O=C(NCc1cccnc1)C1CC(c2ccc(Cl)c(Cl)c2)=NO1 (stereo not drawn),i,i,i,i,i,nt,nt,nt,nt
CCOc1c(OC)ccc2c3c(c(=O)oc12)CCCC3,i,i,i,i,i,nt,nt,nt,nt
COc1ccc(CN2CCC(n3nccc3NC(=O)CCc3ccccc3)CC2)c(C)c1C,nt,nt,i,nt,i,nt,nt,nt,nt
CCOc1cc2[nH]c(=O)n(CCCC(=O)NCc3ccco3)c(=O)c2cc1OCC,i,i,i,i,i,nt,nt,nt,nt
COc1ccc(/C=N/NC(=O)c2nnn(-c3nonc3N)c2-c2cccs2)cc1OC,i,i,i,i,i,nt,nt,nt,nt
O=C(NCCCN1CCOCC1)c1cccs1,i,-8.8*,nt,i,nt,79%*,i,i,i
COc1ccc(-c2cc(-c3ccc(Cl)cc3)c(C#N)c(SCC(=O)O)n2)cc1,i,-5.9*,i,i,i,i,i,i,i
CC(C)CC(=O)Nc1ccccc1N1CCOCC1,i,-4.6*,i,i,i,i,i,48*,i
Cc1c(NS(=O)(=O)c2cccc(C(=O)O)c2)c(=O)n(-c2ccccc2)n1C,i,i,i,i,i,nt,nt,nt,nt
COc1ccccc1N/C(N)=N/c1nc(C)cc(C)n1,i,i,i,i,i,nt,nt,nt,nt
Cc1ccc(C)c(S(=O)(=O)N2CCN(C(=O)CSc3ccccc3F)CC2)c1,i,i,i,i,i,nt,nt,nt,nt
Oc1ccc(N2CCN(C(c3ccncc3)c3nnnn3C3CCCC3)CC2)cc1 (stereo not drawn),i,-8.1*,i,i,i,i,i,i,i
CCC(=O)Nc1ccc(N/C(N)=N/c2nc(C)cc(C)n2)cc1,i,i,i,i,i,nt,nt,nt,nt
Oc1ccccc1CNc1cnc2ccccc2c1,i,i,i,i,i,nt,nt,nt,nt
COc1cc(CO)c(OC)c([N+](=O)[O-])c1,i,i,i,i,i,nt,nt,nt,nt
COCCN1C(=O)N[C@@H](c2ccco2)C(C(=O)OC)=C1C,i,i,i,i,i,nt,nt,nt,nt
O=C(Oc1ccc(C(=S)N2CCOCC2)cc1)c1ccc([N+](=O)[O-])cc1[N+](=O)[O-],i,i,i,i,i,nt,nt,nt,nt
O=C(CC(NC(=O)c1ccccc1Cl)c1ccccc1)NC1=NCCS1 (stereo not drawn),i,-6.6*,i,i,i,i,i,i,i
SMILES,MrgX1 allo act,MrgX1 antag,RGS4 act,MrgX1 ag,RGS4 block,MrgX1 antag conf,HEK293 Ca flux,HEK293 Ca counter,HEK293 Ca cntr2
COCC(C)NS(=O)(=O)c1ccc(C(=O)NC(Cc2ccccc2)c2ccccc2)cc1 (stereo not drawn),i,i,i,i,i,nt,nt,nt,nt
OCCC1CN(Cc2ccon2)CCN1Cc1ccc(F)c(F)c1 (stereo not drawn),i,-8.5*,i,i,i,i,i,i,i
CC(=O)Nc1ccc(NC(=O)CCc2nc3sc4c(c3c(=O)[nH]2)CCCC4)cc1,i,-4.6*,i,i,i,i,i,i,i
CS(=O)(=O)N1CCC2(CC1)OCCN2S(=O)(=O)c1ccccc1,i,-6.9*,i,i,i,i,i,i,i
Cn1cc(C(=O)N2CCCC(Nc3ccc(F)cc3)C2)c2ccccc21 (stereo not drawn),i,i,i,i,i,nt,nt,nt,nt
O=C(NC1CCS(=O)(=O)C1)C12CC3CC(CC(C3)C1)C2 (stereo not drawn),i,-9.4*,i,i,i,i,i,i,i
COC(=O)c1cc(NC(=O)c2ccc(-c3ccccc3)cc2)ccc1Cl,i,-8.1*,i,i,i,i,i,i,i
CCC(NC(=O)c1ccccc1NC(=O)c1ccco1)C(=O)O (stereo not drawn),i,-7.6*,i,i,i,i,i,i,i
CC1=CC(=O)C(C(C)C)=C/C1=N/OS(=O)(=O)c1ccccc1,i,-14*,-8.2*,i,i,i,i,i,i
Nc1nc(N)nc(COc2ccccc2)n1,i,i,i,i,i,nt,nt,nt,nt
COC(=O)c1cc(NC(=O)Nc2cccc(Cl)c2)ccc1Cl,i,-4.7*,i,i,i,82%*,i,i,i
CCOc1ccccc1CNC(=O)c1ccc(NC(=O)C2=C(C)OCCS2)cc1,i,i,i,i,i,nt,nt,nt,nt
CCOC(=O)c1cnc2nc(C(F)(F)F)[nH]n2c1=O,i,-5.5*,i,i,i,i,i,i,i
O=C(c1ccc2c(=O)n(Cc3ccc(Cl)cc3)c(=S)[nH]c2c1)N1CCOCC1,i,i,i,i,i,nt,nt,nt,nt
